ChEMBL document CHEMBL1133803, “Design and synthesis of irreversible depsipeptidyl human rhinovirus 3C protease inhibitors” (Bioorg Med Chem Lett, 2001)
pEC50: −log10 of the molar value.

Columns and labels:
[1] = Metabolism after 30 min of incubation with human liver microsomes in the presence of cofactor […] (2.0 mM) at a concentration of 25 uM; format: ADME; conditions: read-out: Metabolism
HeLa [2] = assay: Cytotoxicity against uninfected H1HeLa cells; format: functional; conditions: Homo sapiens
Human rhinovirus sp. = assay: Enzyme inhibition against Human Rhinovirus 3C protease was determined; format: functional
[3] = Metabolism after 30 min of incubation with human liver microsomes in the absence of cofactor […] (2.0 mM) at a concentration of 25 uM; format: ADME; conditions: read-out: Metabolism
Procedure, shortened: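 Compound incubated for 30 min with human liver microsomes (1.0 mg/mL), with or without NADPH. An aliquot was precipitated with acetonitrile, then analysed by reverse-phase HPLC at rt using a gradient of CH3CN/CH3OH/0.01% TFA (pH 3.5 adjusted with NEt3), from 5:20:75 to 60:20:20 over 20 min, held 10 min, 1.0 mL/min. Result expressed as % metabolism.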

HeLa [4] = assay: Anti viral activity against human rhinovirus (HRV) in H1HeLa cells; format: functional, cell-based

SMILES | metabolised at 0.5 h, 25 µM [1] | CC50 (HeLa [2]) | K obs / 1 (Human rhinovirus sp.) | metabolised at 0.5 h, 25 µM [3] | pEC50 (HeLa [4])
CCOC(=O)/C=C/[C@H](C[C@@H]1CCNC1=O)NC(=O)[C@H](Cc1ccc(F)cc1)OC(=O)[C@@H](NC(=O)c1cc(C)on1)C(C)C | 67% | > 100000 nM | 270000 M⁻¹ s⁻¹ | 44% | 8.15
CCOC(=O)/C=C/[C@H](C[C@@H]1CCNC1=O)NC(=O)[C@H](Cc1ccc(F)cc1)NC(=O)[C@@H](NC(=O)c1cc(C)on1)C(C)C | 22% | > 100000 nM | 1500000 M⁻¹ s⁻¹ | 7% | 8.00
CCOC(=O)/C=C/[C@H](CCC(N)=O)NC(=O)[C@@H](CC(=O)[C@@H](NC(=O)c1cc(C)on1)C(C)C)Cc1ccc(F)cc1 |  | > 100000 nM | 240000 M⁻¹ s⁻¹ |  | 7.00
CCOC(=O)/C=C/[C@H](CCC(N)=O)NC(=O)[C@@H](CC(=O)[C@@H](NC(=O)SC1CCCC1)C(C)C)Cc1ccc(F)cc1 |  | > 100000 nM | 293000 M⁻¹ s⁻¹ |  | 7.70
CCOC(=O)/C=C/[C@H](C[C@@H]1CCNC1=O)NC(=O)[C@@H](CC(=O)[C@@H](NC(=O)c1cc(C)on1)C(C)C)Cc1ccc(F)cc1 [RUPINTRIVIR] | 50% | > 100000 nM | 1090000 M⁻¹ s⁻¹ | 27% | 8.30
CCOC(=O)/C=C/[C@H](CCC(N)=O)NC(=O)[C@H](Cc1ccc(F)cc1)OC(=O)[C@@H](NC(=O)c1cc(C)on1)C(C)C |  | > 10000 nM | 68400 M⁻¹ s⁻¹ |  | 7.00
CCOC(=O)/C=C/[C@H](CCC(N)=O)NC(=O)[C@H](Cc1ccc(F)cc1)NC(=O)[C@@H](NC(=O)SC1CCCC1)C(C)C |  | > 100000 nM | 59900 M⁻¹ s⁻¹ |  | 6.72
CCOC(=O)/C=C/[C@H](CCC(N)=O)NC(=O)[C@H](Cc1ccc(F)cc1)OC(=O)[C@@H](NC(=O)SC1CCCC1)C(C)C |  | > 10000 nM | 99800 M⁻¹ s⁻¹ |  | 6.00
CCOC(=O)/C=C/[C@H](CCC(N)=O)NC(=O)[C@H](Cc1ccc(F)cc1)NC(=O)[C@@H](NC(=O)c1cc(C)on1)C(C)C |  | > 100000 nM | 248000 M⁻¹ s⁻¹ |  | 6.38
